Results as given in ChEMBL document CHEMBL1136527, “Antifungal activity of a Candida albicans GGTase I inhibitor-alanine conjugate. Inhibition of Rho1p prenylation in C. albicans” (Bioorg Med Chem Lett, 2003).
Converted amounts (≈) assume the structure as drawn.

How the values were obtained:
[1] = tested on: Candida albicans; assay: Inhibition of Candida albicans after addition of amino acids at 1 mM; assay type: functional
How it was run: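 MIC against C. albicans SC5314 in YNBGlc medium (YNB without amino acids plus histidine, methionine, tryptophan, glutamine, 2% glucose), further supplemented with an amino acid mixture at 1mM final, to compete for permease uptake.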

[2] = target: Geranylgeranyl transferase type I (Candida albicans); assay: Inhibition of Candida albicans Geranylgeranyl transferase type I
[3] = tested on: Candida albicans; assay: Fungicidal activity against Candida albicans; assay type: functional
[4] = target: Protein farnesyltransferase (Candida albicans); assay: Inhibition of Candida albicans Farnesyltransferase
[5] = tested on: Candida albicans; assay: Inhibitory of Candida albicans; assay type: functional
How it was run: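 MIC against C. albicans SC5314 in YNBGlc medium: yeast nitrogen base without amino acids, supplemented with histidine, methionine, tryptophan, glutamine and 2% glucose.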

Structure (SMILES)	MIC [1] [µg/mL]	IC50 [2] [nM]	MFC [3] [µg/mL]	IC50 [4] [nM]	MIC [5] [µg/mL]
CC(C)C[C@H](NC(=O)C1(c2ccccc2)CCN(C(=O)[C@@H](N)CS)CC1)C(=O)N[C@@H](C)C(=O)O	> 64	10	2 (≈ 4.06 µM)	3000	1 (≈ 2.03 µM)
CC(C)C[C@H](NC(=O)C1(c2ccccc2)CCN(C(=O)[C@@H](N)CS)CC1)C(=O)O		< 5	> 128	200	> 128
COC(=O)[C@H](CC(C)C)NC(=O)C1(c2ccccc2)CCN(C(=O)[C@@H](N)CS)CC1		5	> 128		> 128
